From ChEMBL document CHEMBL1145212, “Fluorinated diaryl sulfides as serotonin transporter ligands: synthesis, structure-activity relationship study, and in vivo evaluation of fluorine-18-labeled compounds as PET imaging agents” (J Med Chem, 2005)

Legend:
Rattus norvegicus [1] = assay: Biodistribution of [18F]AFP in rat frontal cortex at 90 min postinjection in vivo; assay type: ADME, organism-based; conditions: 1.5 h
Rattus norvegicus [2] = species on record: Rattus norvegicus; assay: Specific binding of [18F]AFA in hypothalamus of rat pretreated with compound 7f; n=3; assay type: functional
Rattus norvegicus [3] = assay: Biodistribution of [18F]AFP in rat hippocampus at 90 min postinjection in vivo; assay type: ADME, organism-based; conditions: 1.5 h
Rattus norvegicus [4] = assay: Biodistribution of [18F]AFP in rat hypothalamus at 60 min postinjection in vivo; assay type: ADME, organism-based; conditions: 1 h
Rattus norvegicus [5] = assay: Biodistribution of [18F]AFP in rat striatum at 10 min postinjection in vivo; assay type: ADME, organism-based
Rattus norvegicus [6] = assay: Biodistribution of [18F]AFP in rat blood at 30 min postinjection in vivo; assay type: ADME, organism-based; conditions: 0.5 h
Rattus norvegicus [7] = assay: Biodistribution of [18F]AFP in rat blood at 10 min postinjection in vivo; assay type: ADME, organism-based
Rattus norvegicus [8] = assay: Biodistribution of [18F]AFP in rat hypothalamus at 10 min postinjection in vivo; assay type: ADME, organism-based
Rattus norvegicus [9] = assay: Biodistribution of [18F]-AFP in rat cerebellum at 10 min postinjection in vivo; assay type: ADME, organism-based
In short: (§1)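 Male Sprague-Dawley rats, three per time point, received the F-18 radioligand in saline (~20 µCi per rat at injection) by tail vein. Under CO2 anesthesia they were decapitated at 10, 30, 60, 90 or 120 min. Blood and dissected brain regions were weighed and gamma counted. Activity was decay-corrected, and injected dose was corrected for tail residual activity. Uptake was expressed as %ID/g versus injectate standards, mean ± SD.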

Rattus norvegicus [10] = assay: Biodistribution of [18F]AFP in rat frontal cortex at 10 min postinjection in vivo; assay type: ADME, organism-based
Rattus norvegicus [11] = assay: Biodistribution of [18F]AFP in rat hypothalamus at 90 min postinjection in vivo; assay type: ADME, organism-based; conditions: 1.5 h
Rattus norvegicus [12] = assay: Biodistribution of [18F]-AFP in rat hippocampus at 60 min postinjection in vivo; assay type: ADME, organism-based; conditions: 1 h; in short: as §1
Rattus norvegicus [13] = assay: Biodistribution of [18F]AFP in rat hippocampus at 120 min postinjection in vivo; assay type: ADME, organism-based; conditions: 2 h
Rattus norvegicus [14] = assay: Biodistribution of [18F]AFP in rat cerebellum at 60 min postinjection in vivo; assay type: ADME, organism-based; conditions: 1 h
Rattus norvegicus [15] = assay: Biodistribution of [18F]-AFP in rat hippocampus at 10 min postinjection in vivo; assay type: ADME, organism-based; in short: as §1
Rattus norvegicus [16] = assay: Biodistribution of [18F]AFP in rat hypothalamus at 30 min postinjection in vivo; assay type: ADME, organism-based; conditions: 0.5 h
Rattus norvegicus [17] = assay: Biodistribution of [18F]-AFP in rat blood at 120 min postinjection in vivo; assay type: ADME, organism-based; conditions: 2 h; in short: as §1
Rattus norvegicus [18] = assay: Biodistribution of [18F]-AFP in rat frontal cortex at 30 min postinjection in vivo; assay type: ADME, organism-based; conditions: 0.5 h; in short: as §1
Rattus norvegicus [19] = assay: Biodistribution of [18F]AFP in rat cerebellum at 90 min postinjection in vivo; assay type: ADME, organism-based; conditions: 1.5 h
Rattus norvegicus [20] = assay: Biodistribution of [18F]AFP in rat thalamus at 90 min postinjection in vivo; assay type: ADME, organism-based; conditions: 1.5 h
Rattus norvegicus [21] = assay: Biodistribution of [18F]-AFP in rat frontal cortex at 60 min postinjection in vivo; assay type: ADME, organism-based; conditions: 1 h; in short: as §1
Rattus norvegicus [22] = species on record: Rattus norvegicus; assay: Specific binding of [18F]AFA in thalamus of rat pretreated with compound 7f; n=3; assay type: functional
Rattus norvegicus [23] = assay: Biodistribution of [18F]AFP in rat striatum at 90 min postinjection in vivo; assay type: ADME, organism-based; conditions: 1.5 h
Rattus norvegicus [24] = assay: Biodistribution of [18F]AFP in rat thalamus at 120 min postinjection in vivo; assay type: ADME, organism-based; conditions: 2 h
Rattus norvegicus [25] = assay: Biodistribution of [18F]AFP in rat blood at 60 min postinjection in vivo; assay type: ADME, organism-based; conditions: 1 h
Rattus norvegicus [26] = assay: Biodistribution of [18F]AFP in rat frontal cortex at 120 min postinjection in vivo; assay type: ADME, organism-based; conditions: 2 h
Rattus norvegicus [27] = assay: Biodistribution of [18F]AFP in rat thalamus at 60 min postinjection in vivo; assay type: ADME, organism-based; conditions: 1 h
Rattus norvegicus [28] = assay: Biodistribution of [18F]AFP in rat striatum at 30 min postinjection in vivo; assay type: ADME, organism-based; conditions: 0.5 h
Rattus norvegicus [29] = assay: Biodistribution of [18F]AFP in rat hippocampus at 30 min postinjection in vivo; assay type: ADME, organism-based; conditions: 0.5 h
Rattus norvegicus [30] = assay: Biodistribution of [18F]AFP in rat thalamus at 30 min postinjection in vivo; assay type: ADME, organism-based; conditions: 0.5 h
Rattus norvegicus [31] = species on record: Rattus norvegicus; assay: Specific binding of [18F]AFA in hippocampus of rat pretreated with compound 7f; n=3; assay type: functional
Rattus norvegicus [32] = assay: Biodistribution of [18F]-AFP in rat cerebellum at 30 min postinjection in vivo; assay type: ADME, organism-based; conditions: 0.5 h; in short: as §1
Rattus norvegicus [33] = assay: Biodistribution of [18F]AFP in rat cerebellum at 120 min postinjection in vivo; assay type: ADME, organism-based; conditions: 2 h
Rattus norvegicus [34] = assay: Biodistribution of [18F]AFP in rat striatum 60 min postinjection in vivo; assay type: ADME, organism-based; conditions: 1 h
Rattus norvegicus [35] = species on record: Rattus norvegicus; assay: Specific binding of [18F]-AFA in frontal cortex of rat pretreated with compound 7f; n=3; assay type: functional
Rattus norvegicus [36] = assay: Biodistribution of [18F]AFP in rat striatum at 120 min postinjection in vivo; assay type: ADME, organism-based; conditions: 2 h
Rattus norvegicus [37] = assay: Biodistribution of [18F]AFP in rat blood at 90 min postinjection in vivo; assay type: ADME, organism-based; conditions: 1.5 h
Rattus norvegicus [38] = species on record: Rattus norvegicus; assay: Specific binding of [18F]AFA in striatum of rat pretreated with compound 7f; n=3; assay type: functional
Rattus norvegicus [39] = assay: Biodistribution of [18F]AFP in rat hypothalamus at 120 min postinjection in vivo; assay type: ADME, organism-based; conditions: 2 h
Rattus norvegicus [40] = assay: Biodistribution of [18F]AFP in rat thalamus at 10 min postinjection in vivo; assay type: ADME, organism-based

In the case of CN(C)Cc1ccccc1Sc1ccc(CCC[18F])cc1N, the Biodistribution (Rattus norvegicus [1]) is reported as 0.05 %ID/g, the Specific binding (Rattus norvegicus [2]) is reported as 0.26 %ID/g and the Biodistribution (Rattus norvegicus [3]) is reported as 0.07 %ID/g. The Biodistribution (Rattus norvegicus [4]) was 0.13 %ID/g, the Biodistribution (Rattus norvegicus [5]) was 0.41 %ID/g and the Biodistribution (Rattus norvegicus [6]) was 0.15 %ID/g. It also gave a Biodistribution (Rattus norvegicus [7]) of 0.18 %ID/g, a Biodistribution (Rattus norvegicus [8]) of 0.42 %ID/g and a Biodistribution (Rattus norvegicus [9]) of 0.31 %ID/g. It also gave a Biodistribution (Rattus norvegicus [10]) of 0.47 %ID/g, a Biodistribution (Rattus norvegicus [11]) of 0.1 %ID/g and a Biodistribution (Rattus norvegicus [12]) of 0.13 %ID/g. It also gave a Biodistribution (Rattus norvegicus [13]) of 0.08 %ID/g, a Biodistribution (Rattus norvegicus [14]) of 0.07 %ID/g and a Biodistribution (Rattus norvegicus [15]) of 0.36 %ID/g. The Biodistribution (Rattus norvegicus [16]) was 0.21 %ID/g, the Biodistribution (Rattus norvegicus [17]) was 0.04 %ID/g and the Biodistribution (Rattus norvegicus [18]) was 0.21 %ID/g. For the same compound, the Biodistribution (Rattus norvegicus [19]) was 0.03 %ID/g, the Biodistribution (Rattus norvegicus [20]) was 0.1 %ID/g and the Biodistribution (Rattus norvegicus [21]) was 0.12 %ID/g. The Specific binding (Rattus norvegicus [22]) was 0.35 %ID/g, the Biodistribution (Rattus norvegicus [23]) was 0.08 %ID/g and the Biodistribution (Rattus norvegicus [24]) was 0.1 %ID/g. The Biodistribution (Rattus norvegicus [25]) was 0.14 %ID/g, the Biodistribution (Rattus norvegicus [26]) was 0.08 %ID/g and the Biodistribution (Rattus norvegicus [27]) was 0.16 %ID/g. It also gave a Biodistribution (Rattus norvegicus [28]) of 0.21 %ID/g, a Biodistribution (Rattus norvegicus [29]) of 0.19 %ID/g and a Biodistribution (Rattus norvegicus [30]) of 0.28 %ID/g. The Specific binding (Rattus norvegicus [31]) was 0.03 %ID/g, the Biodistribution (Rattus norvegicus [32]) was 0.14 %ID/g and the Biodistribution (Rattus norvegicus [33]) was 0.03 %ID/g. It also gave a Biodistribution (Rattus norvegicus [34]) of 0.11 %ID/g, a Specific binding (Rattus norvegicus [35]) of 0.05 %ID/g and a Biodistribution (Rattus norvegicus [36]) of 0.08 %ID/g. It also gave a Biodistribution (Rattus norvegicus [37]) of 0.08 %ID/g, a Specific binding (Rattus norvegicus [38]) of 0.07 %ID/g and a Biodistribution (Rattus norvegicus [39]) of 0.1 %ID/g. The Biodistribution (Rattus norvegicus [40]) was 0.44 %ID/g.
